From publication PMC5931369 (Nature chemical biology, 2018)
Where “and” joins values, the source holds several entries; their conditions need not be identical. Equal values may be shown once. Entries after “also recorded” stand apart in the source; their conditions may differ.

How the values were obtained:
[1] = test system: ptc>dRet^M955T flies; assay: rescue-from-lethality assay in ptc>dRet^M955T flies; assay type: in vivo, Drosophila; conditions: drug food, 25°C; for rescue of ptc>dRet^M955T flies to adulthood (% viability): optimal dose
Procedure, shortened: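 ptc-gal4,UAS-GFP;UAS-dRetM955T/SM5tub-gal80-TM6B flies were crossed with w−. Embryos were raised for 13 days at 25°C on semi-defined medium carrying compound added from DMSO, 0.1% final. Flies were randomised. % viability = empty pupal cases ÷ total pupal cases. The assay was repeated twice.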

[2] = test system: ptc>dRet^M955T flies with or without kinase heterozygous mutations; assay type: in vivo, Drosophila; conditions: 23°C
[3] = test system: dRet^M955T-expressing wing cells; assay: in vivo cell migration assay in developing wing discs; parameters: species or system Drosophila; conditions: for EMT and migration/invasion of dRet^M955T-expressing wing cells: ptc>dRet^M955T wing discs; for effect of reduced Lk6 on suppression of ptc>dRet^M955T cell migration: ptc>dRet^M955T,Lk6^−/+ wing discs, 1 400 µM, 4 200 µM, 9 100 µM, 10 100 µM
Procedure, shortened: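 Third-instar larvae were dissected to collect developing wing discs. Discs were fixed in 4% paraformaldehyde in PBS and whole-mounted. GFP-labelled dRetM955T-expressing cells were examined by confocal microscopy. Phospho-Src was immunostained with rabbit anti-Src(pY418).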

[4] = test system: 765>dRet^M955T flies; assay: wing venation assay; assay type: in vivo, Drosophila
Procedure, shortened: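 UAS-dRetM955T;765-gal4/SM5tub-gal80-TM6B flies were crossed with w– or Lk6−/+ to give 765>dRetM955T or 765>dRetM955T,Lk6−/+ progeny. Progeny were reared for 13 days at 25°C on medium with or without compound (0.1% final DMSO). Adult wings were scored blind for abnormal venation. The assay was repeated twice.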

[5] = test system: non-oncogenic w^− flies; assay: whole body toxicity in control, non-transformed flies; assay type: in vivo, Drosophila; conditions: fed to control
[6] = test system: TT human MTC cells; assay: soft agar colony formation assay; assay type: cell-based; conditions: three weeks, compared with sorafenib and 4
Procedure, shortened: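 TT cells were cultured in 0.3% agar with or without test compound for three weeks. Colony formation efficiency = number of growing colonies ÷ cells seeded. The assay was repeated twice.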

[7] = target: BRAF (Homo sapiens, UniProt P15056); assay: Kd measurement; assay type: binding; conditions: cell-free in vitro
BRAF, sequence (P15056 whole entry): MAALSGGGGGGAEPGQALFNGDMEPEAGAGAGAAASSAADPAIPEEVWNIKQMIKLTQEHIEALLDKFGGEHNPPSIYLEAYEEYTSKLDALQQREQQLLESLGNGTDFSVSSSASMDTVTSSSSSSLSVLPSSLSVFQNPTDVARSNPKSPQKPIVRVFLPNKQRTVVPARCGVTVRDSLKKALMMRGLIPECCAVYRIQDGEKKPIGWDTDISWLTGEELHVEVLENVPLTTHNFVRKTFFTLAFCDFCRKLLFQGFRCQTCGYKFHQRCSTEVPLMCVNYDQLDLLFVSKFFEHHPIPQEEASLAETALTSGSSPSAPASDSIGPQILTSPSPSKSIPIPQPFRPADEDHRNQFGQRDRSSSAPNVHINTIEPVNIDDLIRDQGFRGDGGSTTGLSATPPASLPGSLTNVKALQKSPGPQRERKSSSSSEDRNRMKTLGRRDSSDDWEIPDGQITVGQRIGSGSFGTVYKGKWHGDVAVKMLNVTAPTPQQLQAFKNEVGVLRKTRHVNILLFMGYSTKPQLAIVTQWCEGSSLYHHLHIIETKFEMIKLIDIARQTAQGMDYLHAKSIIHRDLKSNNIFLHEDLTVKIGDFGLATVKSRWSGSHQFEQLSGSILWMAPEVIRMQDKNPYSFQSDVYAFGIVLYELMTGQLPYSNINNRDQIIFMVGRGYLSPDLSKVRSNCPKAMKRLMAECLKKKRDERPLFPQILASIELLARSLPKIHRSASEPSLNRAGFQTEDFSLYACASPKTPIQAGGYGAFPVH
Procedure, shortened: (§1)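 Competition binding assay: kinases expressed on phage and captured on beads through immobilised active-site-directed ligands. Test compound is premixed with kinase and scored for its ability to compete for the immobilised ligand. An 11-point series, 30,000 to 0.5 nM in 3-fold dilutions, is used for each compound–kinase pair. Kd is fitted by the Hill equation with slope fixed at -1 and averaged over two replicates.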

[8] = target: MKNK1 (Homo sapiens, UniProt Q9BUB5); assay: Kd measurement; assay type: binding
MKNK1, sequence (Q9BUB5 whole entry): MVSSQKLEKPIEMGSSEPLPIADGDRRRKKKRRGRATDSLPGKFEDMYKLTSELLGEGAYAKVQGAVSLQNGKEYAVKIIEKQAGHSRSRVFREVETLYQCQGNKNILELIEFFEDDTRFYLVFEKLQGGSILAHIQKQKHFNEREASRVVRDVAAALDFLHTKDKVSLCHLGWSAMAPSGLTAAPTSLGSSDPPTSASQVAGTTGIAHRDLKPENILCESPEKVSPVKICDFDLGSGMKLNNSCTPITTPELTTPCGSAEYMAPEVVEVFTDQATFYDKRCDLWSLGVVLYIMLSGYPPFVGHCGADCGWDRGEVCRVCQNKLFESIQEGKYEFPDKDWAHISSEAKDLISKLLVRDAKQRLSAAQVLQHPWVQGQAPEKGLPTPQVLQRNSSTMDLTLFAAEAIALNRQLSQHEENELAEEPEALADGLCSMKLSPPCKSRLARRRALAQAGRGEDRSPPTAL
Procedure, shortened: as §1

[9] = test system: MZ-CRC-1 human MTC cells; assay: signaling pathway activity analysis; assay type: cell-based; conditions: MZ-CRC-1 cells, 1 µM, 1 hour
Procedure, shortened: (§2)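 MZ-CRC-1 or TT medullary thyroid carcinoma cells were exposed for 1 hour to vehicle (0.1% DMSO) or 1 µM test compound. Cells were harvested and immunoblotted for pMEK, total MEK, pERK1/2, total ERK1/2 and pS6.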

[10] = toleration assay; assay type: in vivo, mouse
Procedure, shortened: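 Five female athymic nude mice (6 weeks) received escalating oral doses from 0.1 mg/kg/day up to 160 mg/kg/day.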

[11] = test system: TT human MTC cells; assay: signaling pathway activity analysis; assay type: cell-based; conditions: 1 µM, 1 hour
Procedure, shortened: as §2

[12] = test system: BRAF in HCT-116 and LOVO cells; assay: RAF transactivation assay in human cancer cell lines; assay type: cell-based; conditions: two cancer cell lines (HCT-116, LOVO), 1 hour
Procedure, shortened: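 HCT-116 cells are kept in DMEM and LOVO cells in DMEM/F12, each with 10% FBS, 2 mM glutamine and antibiotics. Cells are seeded, then treated with test compound for 1 hour after 24 hours. Lysates are BCA-normalised, run on 4–15% gradient SDS-PAGE and immunoblotted for pMEK, pERK1/2 and total MEK.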

[13] = pharmacokinetics assay in mice; assay type: in vivo, mouse
Procedure, shortened: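 Male ICR mice (6 weeks) received a single oral dose of 20 mg/kg. Plasma drug concentrations were measured at 0.25, 0.5, 1, 2, 4, 8, 10 and 24 h after dosing.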

[14] = test system: TT cells; assay: TT cell xenograft assay in nude mice; assay type: in vivo, mouse
Procedure, shortened: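 Forty female nude mice (6 weeks) received subcutaneous TT cells. At ~120 mm3 tumour volume they were randomised into four arms. Each arm was dosed orally five days per week with vehicle or 10 mg/kg/day compound. Vehicle: Cremophor EL/ethanol (1:1) diluted 4-fold with water.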

[15] = target: RET (Homo sapiens, UniProt P07949); assay: Kd measurement; assay type: binding
RET, sequence (P07949 29-1114): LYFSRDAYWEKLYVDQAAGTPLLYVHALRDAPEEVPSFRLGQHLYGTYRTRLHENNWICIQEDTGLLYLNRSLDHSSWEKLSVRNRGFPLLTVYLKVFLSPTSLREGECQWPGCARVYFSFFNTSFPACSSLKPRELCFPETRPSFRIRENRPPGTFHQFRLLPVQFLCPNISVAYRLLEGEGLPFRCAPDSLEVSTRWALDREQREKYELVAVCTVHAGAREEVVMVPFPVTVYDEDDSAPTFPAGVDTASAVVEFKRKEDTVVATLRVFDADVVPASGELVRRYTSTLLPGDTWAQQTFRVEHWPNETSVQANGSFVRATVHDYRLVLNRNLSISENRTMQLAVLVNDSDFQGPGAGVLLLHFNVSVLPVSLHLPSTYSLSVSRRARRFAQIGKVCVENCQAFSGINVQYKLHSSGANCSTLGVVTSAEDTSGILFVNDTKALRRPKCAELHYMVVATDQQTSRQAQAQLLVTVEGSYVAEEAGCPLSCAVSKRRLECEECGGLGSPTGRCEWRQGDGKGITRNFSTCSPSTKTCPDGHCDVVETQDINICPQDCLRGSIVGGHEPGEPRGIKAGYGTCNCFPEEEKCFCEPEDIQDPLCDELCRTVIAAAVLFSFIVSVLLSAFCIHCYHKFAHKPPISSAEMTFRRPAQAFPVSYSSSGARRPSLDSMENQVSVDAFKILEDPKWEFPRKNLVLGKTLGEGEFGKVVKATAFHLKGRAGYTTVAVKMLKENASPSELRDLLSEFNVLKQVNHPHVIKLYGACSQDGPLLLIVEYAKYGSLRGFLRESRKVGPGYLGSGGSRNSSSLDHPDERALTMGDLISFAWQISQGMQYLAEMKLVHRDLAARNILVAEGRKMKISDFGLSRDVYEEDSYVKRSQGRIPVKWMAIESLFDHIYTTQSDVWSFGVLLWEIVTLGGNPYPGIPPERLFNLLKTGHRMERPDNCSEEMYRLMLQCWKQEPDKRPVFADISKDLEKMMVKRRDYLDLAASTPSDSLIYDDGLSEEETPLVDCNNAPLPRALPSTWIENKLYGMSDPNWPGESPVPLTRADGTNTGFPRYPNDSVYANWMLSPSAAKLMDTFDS
Procedure, shortened: as §1

[16] = higher doses that rescued ptc>dRet^M955T viability
[17] = low dose, 10 µM final food concentration, 765>dRet^M955T larvae

CNC(=O)c1cc(Oc2ccc(NC(=O)Nc3cc(C(F)(F)F)ccc3F)cc2)ccn1 [compound 4, 4-(4-(3-(2-fluoro-5-(trifluoromethyl)phenyl)ureido)phenoxy)-N-methylpicolinamide]
rescue of ptc>dRet^M955T viability, in words ([1]; listed as LS1-15): more effective than sorafenib
viability of ptc>dRet^M955T flies ([2]; kinase-proficient control flies): ~ 50% and 50%
survival to adulthood of ptc>dRet^M955T,Lk6^−/+ flies ([2]; one functional allele of Lk6 removed): 0%
viability of ptc>dRet^M955T,phl^−/+ flies ([2]; phl (RAF ortholog) heterozygous): 96%
EMT and migration/invasion of dRet^M955T-expressing wing cells [3]: as effective as sorafenib in suppressing EMT and invasion
effect of reduced Lk6 on suppression of ptc>dRet^M955T cell migration [3]: reversed suppression
ectopic wing venation [4, 16]: did not promote ectopic wing venation
ectopic wing venation [4, 17]: stimulated significant excess wing vein material

CNC(=O)c1cc(Oc2ccc(NC(=O)c3ccc(Cl)c(C(F)(F)F)c3)cc2)ccn1 [compound 6, 4-(4-(4-chloro-3-(trifluoromethyl)benzamido)phenoxy)-N-methylpicolinamide]
whole body toxicity [5]: toxic
EMT and migration/invasion of dRet^M955T-expressing wing cells [3]: enhanced cell migration

N-methyl-4-(4-(3-(3-(trifluoromethyl)phenyl)ureido)phenoxy)picolinamide [sorafenib, reference compound]
rescue of ptc>dRet^M955T viability, in words [1]: only moderate
rescue of ptc>dRet^M955T flies to adulthood (% viability) [1]: ~ 5% and 5%
EMT and migration/invasion of dRet^M955T-expressing wing cells [3]: suppressed both EMT and migration
effect of reduced Lk6 on suppression of ptc>dRet^M955T cell migration [3]: reversed suppression
ectopic wing venation [4, 16]: did not promote ectopic wing venation
ectopic wing venation [4, 17]: stimulated significant excess wing vein material

CNC(=O)c1cc(Oc2ccc(NC(=O)Nc3cc(C(F)F)ccc3F)cc2)ccn1 [compound 7, 4-(4-(3-(5-(difluoromethyl)-2-fluorophenyl)ureido)phenoxy)-N-methylpicolinamide]
rescue of ptc>dRet^M955T viability, in words [1]: reduced rescue
rescue of ptc>dRet^M955T viability, in words ([1]; listed as APS4-54): poor whole animal activity

CNC(=O)c1cc(Oc2ccc(NC(=O)Nc3cccc(C(F)(F)F)c3)cc2)ccn1 [LS1-11-2, N-methyl-4-(4-(3-(3-(trifluoromethyl)phenyl)ureido)phenoxy)picolinamide]
rescue of ptc>dRet^M955T viability, in words [1]: reduced survival

CNC(=O)c1cc(Oc2ccc(NC(=O)Nc3cc(C(F)(F)C(F)(F)F)ccc3F)cc2)ccn1 [compound 9, 4-(4-(3-(2-fluoro-5-(perfluoroethyl)phenyl)ureido)phenoxy)-N-methylpicolinamide]
colony formation of TT cells in soft agar [6]: strongly suppressed
BRAF binding compared to sorafenib and 4 [7]: reduced BRAF binding
rescue of ptc>dRet^M955T viability, in words [1]: strongly improved
in vitro MKNK1 binding relative to sorafenib [8]: significantly reduced
effect of reduced Lk6 on suppression of ptc>dRet^M955T cell migration [3]: not affected
ectopic wing venation ([4]; at any dose): failed to promote ectopic wing venation

CNC(=O)c1cc(Oc2ccc(NC(=O)Nc3ccc(Cl)c(C(F)(F)F)c3)c(F)c2)ccn1 [regorafenib, 4-(4-(3-(4-chloro-3-(trifluoromethyl)phenyl)ureido)-3-fluorophenoxy)-N-methylpicolinamide, reference compound]
rescue of ptc>dRet^M955T viability, in words [1]: only moderate

CNC(=O)c1cc(Oc2ccc(NC(=O)Nc3cc(C)ccc3F)cc2)ccn1 [compound 8, 4-(4-(3-(2-fluoro-5-methylphenyl)ureido)phenoxy)-N-methylpicolinamide]
rescue of ptc>dRet^M955T viability, in words [1]: reduced rescue
rescue of ptc>dRet^M955T viability, in words ([1]; listed as APS4-35-1): poor whole animal activity

CNC(=O)c1cc(Oc2ccc(NC(=O)Nc3cc(C(F)(F)F)ccc3F)c(F)c2)ccn1 [compound 5, 4-(3-fluoro-4-(3-(2-fluoro-5-(trifluoromethyl)phenyl)ureido)phenoxy)-N-methylpicolinamide]
rescue of ptc>dRet^M955T viability, in words [1]: more effective than sorafenib
EMT and migration/invasion of dRet^M955T-expressing wing cells [3]: as effective as sorafenib in suppressing EMT and invasion

CNC(=O)c1cc(Oc2ccc(NC(=O)Nc3cc(C(F)(C(F)(F)F)C(F)(F)F)ccc3F)cc2)ccn1 [compound 10, 4-(4-(3-(2-fluoro-5-(perfluoropropan-2-yl)phenyl)ureido)phenoxy)-N-methylpicolinamide]
colony formation of TT cells in soft agar [6]: strongly suppressed
RAS pathway signaling [9]: strongly inhibited
signs of clinical distress (weight loss, discharges, morbidity) ([10]; female athymic nude mice, oral dose escalated from 0.1 up to 160 mg/kg/day): no such signs were observed
toxic effects after oral dosing ([10]; single oral dose of 160 mg/kg): did not cause detectable toxic effects
BRAF binding compared to sorafenib and 4 [7]: reduced BRAF binding
RAS pathway signaling [11]: strongly inhibited
drug concentration required to transactivate BRAF relative to sorafenib [12]: ~ 30 fold
treatment-related clinical signs following dosing ([13]; 20 mg/kg orally, male ICR mice): No treatment-related clinical signs were observed
concentration in blood plasma ([13]; 20 mg/kg p.o., male ICR mice): approximately 10 µM
half-life ([13]; male, ICR, mouse, plasma, po, 20 mg/kg): 5.6 h
partial or complete responses, share of dosed mice ([14]; 10 mg/kg/day p.o. five days per week, day 30, female nude mice): 75%
growth of established TT tumors ([14]; 10 mg/kg/day p.o. five days per week, subcutaneous xenograft, nude mice): far more potently than sorafenib or cabozantinib
body weight of dosed mice ([14]; 10 mg/kg/day p.o., after 30 days): no effect; also recorded: did not affect body weight
rescue of ptc>dRet^M955T viability, in words [1]: strongly improved
rescue of ptc>dRet^M955T flies to adulthood (% viability) [1]: 84%
in vitro MKNK1 binding relative to sorafenib [8]: only a small decrease
effect of reduced Lk6 on suppression of ptc>dRet^M955T cell migration [3]: not affected
ectopic wing venation ([4]; at any dose): failed to promote ectopic wing venation
RET binding relative to sorafenib [15]: weaker RET binding

CC(=O)Nc1cccc(-n2c(=O)n(C3CC3)c(=O)c3c(Nc4ccc(I)cc4F)n(C)c(=O)c(C)c32)c1 [trametinib, reference compound]
rescue of ptc>dRet^M955T viability, in words [1]: only moderate
ectopic wing venation ([4]; 1 µM, 765>dRet^M955T adults): strongly suppressed ectopic venation
wing defects (enhanced wing venation, poor wing structure) ([4]; 765>dRet^M955T,Lk6^−/+ flies): suppressed
